# Key:
# Conditions in all cases: stereoisomer not certain
# [1] = target: T1, OR1D2 (Homo sapiens) (UniProt P34982)
# T1 sequence (whole entry): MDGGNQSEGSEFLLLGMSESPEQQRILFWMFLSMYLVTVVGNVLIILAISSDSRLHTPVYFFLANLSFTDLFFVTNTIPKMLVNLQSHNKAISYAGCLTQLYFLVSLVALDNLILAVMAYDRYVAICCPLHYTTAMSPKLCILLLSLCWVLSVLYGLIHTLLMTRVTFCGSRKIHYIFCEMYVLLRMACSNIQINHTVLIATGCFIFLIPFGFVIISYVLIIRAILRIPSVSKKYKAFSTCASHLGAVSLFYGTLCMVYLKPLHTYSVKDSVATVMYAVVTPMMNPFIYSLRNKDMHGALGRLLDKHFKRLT
# Outline: (§1)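 Each entry records the cell line, G-protein, co-transfected protein and tags used. Methods varied with the source, often transient luciferase assays in mammalian cell lines. A receptor–molecule pair is called responsive (active) if the original authors judged its signal statistically different from baseline and non-responsive (inactive) otherwise.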
# [2] = test system: T2, OR1B1
# T2 sequence (whole entry): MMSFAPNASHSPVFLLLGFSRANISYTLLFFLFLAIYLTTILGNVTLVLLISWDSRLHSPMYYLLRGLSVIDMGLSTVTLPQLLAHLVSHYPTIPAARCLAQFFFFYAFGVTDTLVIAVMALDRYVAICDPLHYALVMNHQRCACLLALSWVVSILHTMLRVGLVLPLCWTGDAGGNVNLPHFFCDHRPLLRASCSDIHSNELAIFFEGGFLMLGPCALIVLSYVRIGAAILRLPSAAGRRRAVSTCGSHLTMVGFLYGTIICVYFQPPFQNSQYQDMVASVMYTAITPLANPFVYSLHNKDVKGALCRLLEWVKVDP
# Outline: as §1
# [3] = target: T3, OR1C1 (Homo sapiens) (UniProt Q15619)
# T3 sequence (whole entry): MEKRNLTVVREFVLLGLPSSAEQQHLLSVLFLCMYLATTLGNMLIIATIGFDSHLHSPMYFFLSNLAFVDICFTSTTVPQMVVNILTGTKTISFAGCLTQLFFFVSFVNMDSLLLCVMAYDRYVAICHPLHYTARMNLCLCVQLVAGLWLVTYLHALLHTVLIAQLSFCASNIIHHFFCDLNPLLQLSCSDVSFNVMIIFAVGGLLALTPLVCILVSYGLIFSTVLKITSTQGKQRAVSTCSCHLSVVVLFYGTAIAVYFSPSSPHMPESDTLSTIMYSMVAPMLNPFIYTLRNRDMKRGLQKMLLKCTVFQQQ
# Outline: as §1
SMILES,odorant receptor agonist call [1],odorant receptor agonist call [2],odorant receptor agonist call [3]
CC(C=O)Cc1ccc(C(C)C)cc1 (configuration not stated),active,–,–
O=CCCc1ccccc1,active,–,–
CC1=C(O)C(=O)OC1C (configuration not stated),inactive,inactive,inactive
CCCCCC(S)C(C)CO (configuration not stated),inactive,inactive,inactive
O=CCCCc1ccccc1,active,–,–
CC1=C(O)C(=O)C(C)O1 (configuration not stated),inactive,inactive,inactive

# From the M2OR odorant receptor database
